Calls of active or inactive are those of the source. The rule behind the calls is not given here.
Legend:
[1] = molecular target: Histone deacetylase 3 (Homo sapiens, UniProt O15379); experiment: Inhibition of HDAC3 (unknown origin) assessed as inhibition of fluorogenic peptide deacetylation
[2] = molecular target: T1, Protein deacetylase HDAC6 (Homo sapiens, UniProt Q9UBN7); experiment: Inhibition of HDAC6 (unknown origin) assessed as inhibition of fluorogenic peptide deacetylation
T1 sequence (Q9UBN7 whole entry): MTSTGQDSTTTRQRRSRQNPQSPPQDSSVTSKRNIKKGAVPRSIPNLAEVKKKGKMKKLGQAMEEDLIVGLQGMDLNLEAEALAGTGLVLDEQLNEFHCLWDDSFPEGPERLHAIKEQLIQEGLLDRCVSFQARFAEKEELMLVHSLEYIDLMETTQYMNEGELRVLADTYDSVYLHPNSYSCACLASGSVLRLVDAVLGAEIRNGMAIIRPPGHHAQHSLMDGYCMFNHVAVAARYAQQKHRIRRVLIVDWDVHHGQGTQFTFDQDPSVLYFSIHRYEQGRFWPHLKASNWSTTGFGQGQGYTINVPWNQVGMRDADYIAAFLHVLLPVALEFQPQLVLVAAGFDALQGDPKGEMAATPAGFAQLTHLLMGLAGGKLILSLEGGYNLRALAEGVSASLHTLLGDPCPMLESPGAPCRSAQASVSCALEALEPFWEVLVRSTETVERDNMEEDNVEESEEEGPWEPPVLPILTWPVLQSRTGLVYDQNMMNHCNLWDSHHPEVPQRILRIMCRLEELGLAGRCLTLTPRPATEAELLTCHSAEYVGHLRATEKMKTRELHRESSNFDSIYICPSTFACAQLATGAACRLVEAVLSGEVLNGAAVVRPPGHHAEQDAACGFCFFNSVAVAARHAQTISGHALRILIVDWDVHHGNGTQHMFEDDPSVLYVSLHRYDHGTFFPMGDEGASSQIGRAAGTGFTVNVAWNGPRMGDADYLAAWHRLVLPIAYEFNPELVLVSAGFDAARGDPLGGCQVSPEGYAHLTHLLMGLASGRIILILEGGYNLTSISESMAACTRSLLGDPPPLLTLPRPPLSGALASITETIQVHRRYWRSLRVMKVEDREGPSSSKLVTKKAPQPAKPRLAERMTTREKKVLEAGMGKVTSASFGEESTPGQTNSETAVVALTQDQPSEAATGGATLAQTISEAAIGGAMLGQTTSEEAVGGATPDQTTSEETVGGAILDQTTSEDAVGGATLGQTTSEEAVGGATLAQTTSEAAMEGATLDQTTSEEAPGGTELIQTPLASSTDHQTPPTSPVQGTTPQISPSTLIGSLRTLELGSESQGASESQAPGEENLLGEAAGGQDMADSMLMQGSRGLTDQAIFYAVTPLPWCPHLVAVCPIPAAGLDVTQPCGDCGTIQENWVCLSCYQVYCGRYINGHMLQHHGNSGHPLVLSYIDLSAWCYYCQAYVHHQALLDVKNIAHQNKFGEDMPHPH

[3] = molecular target: Histone deacetylase 2 (Homo sapiens, UniProt Q92769); experiment: Inhibition of HDAC2 (unknown origin) assessed as inhibition of fluorogenic peptide deacetylation
[4] = molecular target: Histone deacetylase 1 (Homo sapiens, UniProt Q13547); experiment: Inhibition of HDAC1 (unknown origin) assessed as inhibition of fluorogenic peptide deacetylation
[5] = molecular target: T2, Androgen receptor (Homo sapiens, UniProt P10275); experiment: Displacement of [3H]mibolerone from androgen receptor (unknown origin) in membranes after 24 hrs by HAP adsorption assay
T2 sequence (P10275 whole entry): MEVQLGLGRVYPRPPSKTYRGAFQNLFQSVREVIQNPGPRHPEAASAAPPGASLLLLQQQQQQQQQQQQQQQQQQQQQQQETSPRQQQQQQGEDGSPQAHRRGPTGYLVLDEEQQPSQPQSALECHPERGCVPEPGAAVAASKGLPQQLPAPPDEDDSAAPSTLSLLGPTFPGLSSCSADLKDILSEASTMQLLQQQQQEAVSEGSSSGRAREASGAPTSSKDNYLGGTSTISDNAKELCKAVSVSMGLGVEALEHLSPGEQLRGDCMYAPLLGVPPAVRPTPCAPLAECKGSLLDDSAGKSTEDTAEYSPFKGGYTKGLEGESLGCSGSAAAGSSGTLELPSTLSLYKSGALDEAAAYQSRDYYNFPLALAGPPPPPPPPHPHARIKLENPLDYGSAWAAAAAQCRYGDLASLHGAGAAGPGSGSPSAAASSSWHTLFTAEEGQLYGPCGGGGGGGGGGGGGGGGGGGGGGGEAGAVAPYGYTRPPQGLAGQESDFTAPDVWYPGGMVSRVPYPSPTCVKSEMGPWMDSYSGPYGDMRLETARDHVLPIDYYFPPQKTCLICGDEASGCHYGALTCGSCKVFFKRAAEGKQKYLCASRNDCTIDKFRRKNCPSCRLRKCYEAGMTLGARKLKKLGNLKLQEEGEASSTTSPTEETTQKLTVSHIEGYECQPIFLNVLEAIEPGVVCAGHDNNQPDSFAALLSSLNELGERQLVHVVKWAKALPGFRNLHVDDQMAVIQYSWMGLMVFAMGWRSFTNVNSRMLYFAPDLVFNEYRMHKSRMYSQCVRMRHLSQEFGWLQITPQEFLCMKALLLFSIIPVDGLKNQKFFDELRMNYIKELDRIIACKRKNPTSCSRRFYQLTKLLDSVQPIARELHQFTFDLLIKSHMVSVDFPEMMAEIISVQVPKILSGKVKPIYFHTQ

[6] = molecular target: T3, Androgen receptor (Homo sapiens) (UniProt P10275); experiment: Antagonist activity at AR in human LNCAP cells assessed as suppression of DHT-induced AR protein level measured after 24 hrs relative to control; assay type: cell-based
T3 sequence (whole entry): T2 sequence (P10275 whole entry)
In short: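 LNCaP cells were stimulated with 10 nM DHT and co-treated with test agent for 24 h. Whole-cell extracts were resolved on an acrylamide gel and immunoblotted for AR and acetylated tubulin, with actin as the loading control. AR protein level was normalized to actin and compared with vehicle-treated cells.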

Sequence of Histone deacetylase 1 (Q13547 whole entry): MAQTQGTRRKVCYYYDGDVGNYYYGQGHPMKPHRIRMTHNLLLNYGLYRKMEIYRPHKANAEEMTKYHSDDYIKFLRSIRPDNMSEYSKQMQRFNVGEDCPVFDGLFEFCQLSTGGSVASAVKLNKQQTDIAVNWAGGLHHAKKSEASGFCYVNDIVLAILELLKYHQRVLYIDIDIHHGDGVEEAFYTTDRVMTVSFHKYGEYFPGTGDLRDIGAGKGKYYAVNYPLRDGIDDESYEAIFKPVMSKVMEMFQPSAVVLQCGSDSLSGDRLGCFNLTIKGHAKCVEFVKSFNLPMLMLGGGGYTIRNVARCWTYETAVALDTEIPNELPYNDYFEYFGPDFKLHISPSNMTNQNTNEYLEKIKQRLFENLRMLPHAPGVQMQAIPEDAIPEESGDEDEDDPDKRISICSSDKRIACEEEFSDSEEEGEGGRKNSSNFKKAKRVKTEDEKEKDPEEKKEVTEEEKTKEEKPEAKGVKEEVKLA
Sequence of Histone deacetylase 3 (O15379 whole entry): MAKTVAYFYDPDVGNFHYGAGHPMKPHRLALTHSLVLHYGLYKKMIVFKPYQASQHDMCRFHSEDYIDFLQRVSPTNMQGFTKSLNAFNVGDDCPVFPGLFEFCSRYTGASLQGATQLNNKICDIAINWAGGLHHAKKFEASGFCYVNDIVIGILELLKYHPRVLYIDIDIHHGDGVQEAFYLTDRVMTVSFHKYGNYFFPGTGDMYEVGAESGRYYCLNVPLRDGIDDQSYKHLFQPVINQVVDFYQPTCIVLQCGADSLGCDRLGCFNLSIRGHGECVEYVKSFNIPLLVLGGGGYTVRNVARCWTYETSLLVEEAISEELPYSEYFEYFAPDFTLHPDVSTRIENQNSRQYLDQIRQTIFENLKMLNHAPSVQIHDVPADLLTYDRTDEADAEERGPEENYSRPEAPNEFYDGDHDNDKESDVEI
Sequence of Histone deacetylase 2 (Q92769 whole entry): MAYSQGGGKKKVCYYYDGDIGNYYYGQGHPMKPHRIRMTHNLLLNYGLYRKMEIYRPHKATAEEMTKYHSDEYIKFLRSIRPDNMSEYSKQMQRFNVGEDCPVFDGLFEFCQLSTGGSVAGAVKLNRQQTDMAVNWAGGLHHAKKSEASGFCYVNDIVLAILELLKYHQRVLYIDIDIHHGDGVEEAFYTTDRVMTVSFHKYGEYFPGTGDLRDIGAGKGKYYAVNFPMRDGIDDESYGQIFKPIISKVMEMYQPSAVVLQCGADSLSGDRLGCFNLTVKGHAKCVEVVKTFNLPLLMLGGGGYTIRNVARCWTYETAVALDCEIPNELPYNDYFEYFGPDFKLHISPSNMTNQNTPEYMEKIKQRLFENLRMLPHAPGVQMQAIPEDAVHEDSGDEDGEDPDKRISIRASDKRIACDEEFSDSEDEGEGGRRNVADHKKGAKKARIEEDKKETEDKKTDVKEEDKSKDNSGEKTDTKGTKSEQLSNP

Row | inhibition [6] | SMILES | IC50 [1] [µM] | IC50 [2] [µM] | IC50 [3] [µM] | IC50 [4] [µM] | IC50 [5] [µM]
1 |  | CC1(C)C(=O)N(c2ccc(C#N)c(C(F)(F)F)c2)C(=S)N1c1ccc(C(=O)NCCCCCCNS(N)(=O)=O)c(F)c1 | > 100 | 1.12 | > 100 | > 100 | 0.11
2 |  | CC1(C)C(=O)N(c2ccc(C#N)c(C(F)(F)F)c2)C(=S)N1c1ccc(C(=O)Nc2ccccc2N)c(F)c1 | 5.4 | 47.3 | 14.1 | 6.19 | 0.33
3 |  | CC1(C)C(=O)N(c2ccc(C#N)c(C(F)(F)F)c2)C(=S)N1c1ccc(C(=O)NCCCNS(N)(=O)=O)c(F)c1 | > 100 | > 100 | > 100 | > 100 | 0.35
4 |  | CC1(C)C(=O)N(c2ccc(C#N)c(C(F)(F)F)c2)C(=S)N1c1ccc(C(=O)NCCCn2cccc(O)c2=O)c(F)c1 | > 100 | 14 | > 100 | > 100 | 0.56
5 |  | CC1(C)C(=O)N(c2ccc(C#N)c(C(F)(F)F)c2)C(=S)N1c1ccc(C(=O)NCCOCCC(=O)NO)c(F)c1 | 49.2 | 0.495 | 86.5 | 58.1 | 0.078
6 | Active | CN1CCc2c(c3ccccc3n2Cc2ccc(C(=O)NO)cc2)C1 |  |  |  |  | 
7 |  | CC1(C)C(=O)N(c2ccc(C#N)c(C(F)(F)F)c2)C(=S)N1c1ccc(Cn2ccc3cc(/C=C/C(=O)NO)ccc32)c(F)c1 | > 100 | 2.03 | > 100 | > 100 | < 0.03

Source: ChEMBL document CHEMBL3862016 (Bioorg Med Chem Lett, 2016)
